# Laboratory results from ChEMBL document CHEMBL4402517, “Rational modification of Mannich base-type derivatives as novel antichagasic compounds: Synthesis, in vitro and in vivo evaluation” (Bioorg Med Chem, 2019).
# The source made the active and inactive calls. The rule behind the calls is not given here.
# Experiments:
# [1] = Mutagenecity against Salmonella typhimurium TA98 assessed as number of colonies at 7.4 ug/plate in absence of Sprague-Dawley rat S9 measured after 48 hrs by Ames test (reference value: 3 +/- 2.6); format: toxicity; conditions: salmonella enterica subsp. enterica serovar typhimurium, s9, 48 h
# [2] = Mutagenecity against Salmonella typhimurium TA97a assessed as number of colonies at 22.2 ug/plate in absence of Sprague-Dawley rat S9 with metabolic activation measured after 48 hrs by Ames test ( Rvb = 37 +/- 6.5); format: toxicity; conditions: salmonella enterica subsp. enterica serovar typhimurium, s9, 48 h
# [3] = Mutagenecity against Salmonella typhimurium TA 102 assessed as number of colonies at 7.4 ug/plate in absence of Sprague-Dawley rat S9 with metabolic activation measured after 48 hrs by Ames test (reference value: 78.7 +/- 7.8); format: toxicity; conditions: salmonella enterica subsp. enterica serovar typhimurium, s9, 48 h
# [4] = Mutagenecity against Salmonella typhimurium TA 100 assessed as number of colonies at 22.2 ug/plate in absence of Sprague-Dawley rat S9 with metabolic activation ug/plate measured after 48 hrs by Ames test (reference value: 35.7 +/- 0.6); format: toxicity; conditions: salmonella enterica subsp. enterica serovar typhimurium, s9, 48 h
# [5] = Mutagenecity against Salmonella typhimurium TA 100 assessed as number of colonies at 22.2 ug/plate in presence of Sprague-Dawley rat S9 with metabolic activation e measured after 48 hrs by Ames test (reference value: 47.3 +/- 5.7); format: toxicity, subcellular; conditions: salmonella enterica subsp. enterica serovar typhimurium, s9, 48 h
# [6] = (§1) Toxicity in BALB/c mouse infected with Trypanosoma cruzi MHOM/Pe/2011/Arequipa;DTU 5 bloodstream trypomastigote assessed as change in serum uric acid level in chronic phase at 20 mg/kg/day, po administered for 5 consecutive days starting from day 70 post infection and measured at day 76 post infection relative to control; format: organism-based; conditions: in vivo
# [7] = Mutagenecity against Salmonella typhimurium TA 102 assessed as number of colonies at 22.2 ug/plate in absence of Sprague-Dawley rat S9 with metabolic activation measured after 48 hrs by Ames test (reference value: 78.7 +/- 7.8); format: toxicity; conditions: salmonella enterica subsp. enterica serovar typhimurium, s9, 48 h
# [8] = system: Trypanosoma cruzi; assay: Antitrypanosomal activity against Trypanosoma cruzi MHOM/Pe/2011/Arequipa;DTU 5 epimastigote assessed as effect on parasite glycolytic pathway by measuring increase in succinate excretion at IC50 after 72 hrs by H NMR method relative to control; format: functional
# Procedure, shortened: (§2)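 Cells were spun at 800 × g for 10 min and culture supernatants analysed by 1H NMR. Catabolite peaks were expressed as % variation versus untreated parasites.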
# [9] = Mutagenecity against Salmonella typhimurium TA97a assessed as number of colonies at 22.2 ug/plate in presence of Sprague-Dawley rat S9 with metabolic activation measured after 48 hrs by Ames test (reference value: 55 +/- 7.1); format: toxicity, subcellular; conditions: salmonella enterica subsp. enterica serovar typhimurium, s9, 48 h
# [10] = Mutagenecity against Salmonella typhimurium TA97a assessed as number of colonies at 66.7 ug/plate in presence of Sprague-Dawley rat S9 with metabolic activation measured after 48 hrs by Ames test (reference value: 55 +/- 7.1); format: toxicity, subcellular; conditions: salmonella enterica subsp. enterica serovar typhimurium, s9, 48 h
# [11] = Mutagenecity against Salmonella typhimurium TA 102 assessed as number of colonies at 7.4 ug/plate in presence of Sprague-Dawley rat S9 with metabolic activation measured after 48 hrs by Ames test (reference value: 72 +/- 1); format: toxicity, subcellular; conditions: salmonella enterica subsp. enterica serovar typhimurium, s9, 48 h
# [12] = Mutagenecity against Salmonella typhimurium TA97a assessed as number of colonies at 7.4 ug/plate in absence of Sprague-Dawley rat S9 with metabolic activation measured after 48 hrs by Ames test ( Rvb = 37 +/- 6.5); format: toxicity; conditions: salmonella enterica subsp. enterica serovar typhimurium, s9, 48 h
# [13] = Mutagenecity against Salmonella typhimurium TA 100 assessed as number of colonies at 200 ug/plate in presence of Sprague-Dawley rat S9 with metabolic activation measured after 48 hrs by Ames test (reference value: 47.3 +/- 5.7); format: toxicity, subcellular; conditions: salmonella enterica subsp. enterica serovar typhimurium, s9, 48 h
# [14] = Mutagenecity against Salmonella typhimurium TA 100 assessed as number of colonies at 66.7 ug/plate in presence of Sprague-Dawley rat S9 with metabolic activation measured after 48 hrs by Ames test (reference value: 47.3 +/- 5.7); format: toxicity, subcellular; conditions: salmonella enterica subsp. enterica serovar typhimurium, s9, 48 h
# [15] = (§3) Toxicity in BALB/c mouse infected with Trypanosoma cruzi MHOM/Pe/2011/Arequipa;DTU 5 bloodstream trypomastigotes assessed as decrease in serum aspartate aminotransferase level in acute phase at 20 mg/kg/day, po administered for 5 consecutive days starting from day 8 post infection and measured at day 14 post infection by biochemical analysis relative to control; format: organism-based; parameters: scale not given: the % may be the effect or the level left; conditions: in vivo
# [16] = as §3, with “bloodstream trypomastigote” for “bloodstream trypomastigotes”, “as increase” for “as decrease”, “serum alanine” for “serum aspartate”, “measured on” for “measured at”, “day 100” for “day 14”; format: organism-based; conditions: in vivo
# [17] = Mutagenecity against Salmonella typhimurium TA98 assessed as number of colonies at 22.2 ug/plate in presence of Sprague-Dawley rat S9 measured after 48 hrs by Ames test (reference value: 4 +/- 2); format: toxicity, subcellular; conditions: salmonella enterica subsp. enterica serovar typhimurium, s9, 48 h
# [18] = Mutagenecity against Salmonella typhimurium TA98 assessed as number of colonies at 200 ug/plate in presence of Sprague-Dawley rat S9 measured after 48 hrs by Ames test (reference value: 4 +/- 2); format: toxicity, subcellular; conditions: salmonella enterica subsp. enterica serovar typhimurium, s9, 48 h
# [19] = Mutagenecity against Salmonella typhimurium TA1535 assessed as number of colonies at 7.4 […] in presence of Sprague-Dawley rat S9 measured after 48 hrs by Ames test (reference value: 5 +/- 3.6); format: toxicity, subcellular; conditions: salmonella enterica subsp. enterica serovar typhimurium, s9, 48 h
# [20] = Mutagenecity against Salmonella typhimurium TA98 assessed as number of colonies at 66.7 ug/plate in absence of Sprague-Dawley rat S9 measured after 48 hrs by Ames test (reference value: 3 +/- 2.6); format: toxicity; conditions: salmonella enterica subsp. enterica serovar typhimurium, s9, 48 h
# [21] = (§4) Toxicity in BALB/c mouse infected with Trypanosoma cruzi MHOM/Pe/2011/Arequipa;DTU 5 bloodstream trypomastigote assessed as increase in serum lactate dehydrogenase level in acute phase at 20 mg/kg/day, po administered for 5 consecutive days starting from day 8 post infection and measured on day 100 post infection by biochemical analysis relative to control; format: organism-based; conditions: in vivo
# [22] = as §3, with “trypomastigote” for “trypomastigotes”, “increase” for “decrease”; format: organism-based; conditions: in vivo
# [23] = system: Trypanosoma cruzi; assay: Antitrypanosomal activity against Trypanosoma cruzi MHOM/Pe/2011/Arequipa;DTU 5 epimastigote assessed as effect on parasite glycolytic pathway by measuring change in succinate excretion after 72 hrs by H NMR method; format: functional, organism-based; procedure, shortened: as §2
# [24] = as §4, with “change” for “increase”, “alkaline phosphatase” for “lactate dehydrogenase”, “days” for “days starting from day 8 post infection”; format: organism-based; conditions: in vivo
# [25] = as §1, with “as increase” for “as change”, “serum total bilirubin” for “serum uric acid”, “infection” for “infection and”, “measured on” for “measured at”, “day 100” for “day 76”; format: organism-based; conditions: in vivo
# [26] = as §3, with “trypomastigote” for “trypomastigotes”, “change” for “decrease”; format: organism-based; conditions: in vivo
# [27] = system: Trypanosoma cruzi; assay: Antitrypanosomal activity against Trypanosoma cruzi MHOM/Pe/2011/Arequipa;DTU 5 epimastigote assessed as effect on parasite glycolytic pathway by measuring decrease in succinate excretion at IC50 after 72 hrs by H NMR method relative to control; format: functional; parameters: scale not given: the % may be the effect or the level left; procedure, shortened: as §2
# [28] = Genotoxicity in Salmonella typhimurium TA1535 harboring pSK1002 assessed as survival at 0.5 mg/ml in absence of Sprague-Dawley rat liver S9 fraction metabolic activation by SOS/umu assay relative to control; format: toxicity; conditions: salmonella enterica subsp. enterica serovar typhimurium, read-out: Survival
# Procedure, shortened: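 Survival of S. typhimurium TA1535/pSK1002 exposed to a range of compound concentrations with or without S9 mix in 96-well format. Survival percentage measured as the cytotoxicity arm of the SOS/umu test. Concentrations with survival ≥80% are counted as non-cytotoxic.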
smiles,measurement,setting,value
O=C(CCN1CCN(c2ccc(Cl)cc2)CC1)c1ccc(O)cc1,Activity,[1],4
same,Activity,[2],35.7
same,Activity,[3],72
same,Activity,[4],34.3
same,Activity,[5],47.3
same,Activity,[6],> 10%
same,Activity,[7],69.7
same,Activity,[8],34%
same,Activity,[9],38.3
same,Activity,[10],44
same,Activity,[11],75
same,Activity,[12],34.4
same,Activity,[13],42.3
same,Activity,[14],54.7
same,Activity,[15],<= 10%
same,Activity,[16],<= 20%
same,Activity,[17],4
same,Activity,[18],2.7
same,Activity,[19],5.5
same,Activity,[20],4
O=C(Cn1ccnc1[N+](=O)[O-])NCc1ccccc1 [BENZNIDAZOLE],Activity,[21],<= 10%
same,Activity,[22],<= 20%
same,Activity,[23],Active
same,Activity,[24],> 10%
O=C(CCN1CCN(c2ccc(C(F)(F)F)cc2)CC1)c1ccc(O)cc1,Activity,[25],<= 20%
same,Activity,[26],> 10%
same,Activity,[27],80%
same,viability at 0.5 mg/ml,[28],155%
